Data as given in publication PMC3918441 (Cell reports, 2014).

Tests used:
KDM5B PHD3 finger [1] = test: 1H,15N HSQC NMR titration, KDM5B PHD3; format: binding, human; settings: WT PHD3; 1H,15N HSQC titration, 298K, 0.1 mM protein, 12-mer peptides
Outline: (§1)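 1H,15N HSQC titration of uniformly 15N-labeled PHD3 at 0.1 mM, wild type or mutated (including D1506R). Spectra recorded with increasing concentrations of 12-mer histone tail peptides and superimposed. Per-residue normalized chemical shift changes calculated as Δδ = √[(ΔδH)² + (ΔδN/5)²].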

KDM5B PHD1 finger = target: T1, KDM5B PHD1 finger (Homo sapiens, UniProt Q9UGL1); test: 1H,15N HSQC NMR titration, KDM5B PHD1; format: binding; settings: WT PHD1; NMR spectra, 298K, 0.1 mM 15N-labeled protein, 12-mer peptide
T1 sequence (Q9UGL1 309-359 limits assumed): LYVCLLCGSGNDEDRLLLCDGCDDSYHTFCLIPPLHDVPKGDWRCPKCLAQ
Outline: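 Uniformly 15N-labeled wild-type PHD1 at 0.1 mM; 1H,15N HSQC spectra recorded over increasing concentrations of 12-mer histone tail peptides. Normalized shift change Δδ = √[(ΔδH)² + (ΔδN/5)²] in ppm. Kd obtained by nonlinear least-squares fit of Δδ against peptide and protein concentrations to a quadratic binding equation.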

KDM5B PHD3 finger [2] = test: Tryptophan fluorescence titration, KDM5B PHD3; format: binding, human; settings: WT PHD3; NMR and fluorescence spectroscopy
Outline: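 Tryptophan fluorescence at 25 °C: PHD3 in PBS titrated with increasing histone peptide concentrations. Excitation 295 or 280 nm; emission scanned 305–405 nm in 0.5 nm steps with 1 s integration; three scans averaged. Kd from nonlinear least-squares fit of intensity change to a quadratic binding equation; mean of three separate experiments, error as standard deviation.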

[3] = system: KDM5B PHD3 mutants (W1502, W1512, D1506R); test: Binding to KDM5B PHD3 mutants; design: species or system human; settings: Fig. 6c-e
Outline: as §1

Row | Substance | pattern of chemical shift changes in HSQC spectra of PHD3 (KDM5B PHD3 finger [1]) | affinity of association (KDM5B PHD1 finger) | preference of PHD3 among H3K4me3/2/1/0 (KDM5B PHD3 finger [2]) | interaction with PHD3 D1506R mutant ([3]; acidic D1506 replaced with an arginine) | interaction with PHD3 W1502 and W1512 mutants ([3]; mutation of W1502 and W1512)
1 | H3K4me2: H3K4me2 peptide, residues 1-12 of H3, dimethylated lysine 4 | almost identical pattern of chemical shift changes |  |  |  | 
2 | H3K4me1: H3K4me1 peptide, residues 1-12 of H3, monomethylated lysine 4 | almost identical pattern of chemical shift changes |  |  |  | 
3 | H3K4me3: trimethylated H3K4me3 peptide, 12-mer histone tail peptide; biotinylated in pull-downs | almost identical pattern of chemical shift changes | almost negligible association in the mM range of affinities | only slight preference for the trimethylated state of H3K4 | reduced it | disrupted interaction
